Assay results published in ChEMBL document CHEMBL1140989, “Synthesis, penetrability and intracellular targeting of fluorescein-tagged peptoids and peptide-peptoid hybrids” (Bioorg Med Chem, 2009).
Square brackets hold non-standard residues; d marks the D form. Peptide text beside a SMILES is read from it. * marks the point of attachment. X1 = O=C(O)c1cc(C(=O)*)ccc1-c1c2ccc(=O)cc-2oc2cc(O)ccc12; Gly(N-(CH2)6NH2) = NCCCCCCNCC(=O)O; Ahx = NCCCCCC(=O)O

Columns and labels:
Format in all cases: cell-based
[1] = test system: HeLa; assay: Cytotoxicity against human HeLa cells after 24 hrs by MTT assay
Method in brief: (§1)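 Cells kept in 10 µM peptoid in medium. Viability read by MTT 24 h after compound addition, absorbance at 570 nm.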

[2] = test system: K562; assay: Cytotoxicity against human K562 cells after 24 hrs by MTT assay; details: k562, 24 h; method in brief: as §1
[3] = test system: L929; assay: Cytotoxicity against mouse L929 cells after 24 hrs by MTT assay; details: l929, 24 h; method in brief: as §1

Measured: Activity

NCCCCCCN(CC(N)=O)C(=O)CN(CCCCCCN)C(=O)CN(CCCCCCN)C(=O)CCCCCNC(=O)c1ccc(-c2c3ccc(=O)cc-3oc3cc(O)ccc23)c(C(=O)O)c1
Non-toxic: all assays above

NCCCCCCN(CC(N)=O)C(=O)CCCCCNC(=O)c1ccc(-c2c3ccc(=O)cc-3oc3cc(O)ccc23)c(C(=O)O)c1
Non-toxic: all assays above

NCCCCCCN(CC(N)=O)C(=O)CN(CCCCCCN)C(=O)CN(CCCCCCN)C(=O)CN(CCCCCCN)C(=O)CN(CCCCCCN)C(=O)CCCCCNC(=O)c1ccc(-c2c3ccc(=O)cc-3oc3cc(O)ccc23)c(C(=O)O)c1
Non-toxic: all assays above

NCCCCCCN(CC(N)=O)C(=O)CN(CCCCCCN)C(=O)CN(CCCCCCN)C(=O)CN(CCCCCCN)C(=O)CN(CCCCCCN)C(=O)CN(CCCCCCN)C(=O)CN(CCCCCCN)C(=O)CCCCCNC(=O)c1ccc(-c2c3ccc(=O)cc-3oc3cc(O)ccc23)c(C(=O)O)c1 ({X1-Ahx}-[Gly(N-(CH2)6NH2)][Gly(N-(CH2)6NH2)][Gly(N-(CH2)6NH2)][Gly(N-(CH2)6NH2)][Gly(N-(CH2)6NH2)][Gly(N-(CH2)6NH2)][Gly(N-(CH2)6NH2)]-NH2)
Non-toxic: all assays above
